Values joined by “and” are separate entries in the source; they are usually repeats but may differ in a detail not shown here. Equal values may be shown once.
Key:
Assay type in all cases: functional
Mus musculus [1] = assay: Decreased wet tissue weight of DTH-GRA from mice was determined after (sc) administration of a dose of 100 mg/kg after 9 days; details: for inhibition in vivo at 100 mg/kg: Mus musculus, sc, 216 h
How it was run: (§1)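 Groups of 10 female CF-1 mice (25 g) were sensitized sc over the inguinal node with mBSA/Freund's incomplete adjuvant/dextran. Three weeks later, two 6 mm hydroxyapatite discs soaked in mBSA (30 mg/mL) were implanted sc in the dorsum. Drug was given sc in the scruff. After 9 days, granulomas were excised and wet/dry weights compared with vehicle controls as percent inhibition.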

Mus musculus [2] = assay: Decreased wet tissue weight of DTH-GRA from mice was determined after (sc) administration of a dose of 10 mg/kg after 9 days; how it was run: as §1
Mus musculus [3] = assay: Decreased dry tissue weight of DTH-GRA from mice was determined after (sc) administration of a dose of 10 mg/kg after 9 days; how it was run: as §1
Mus musculus [4] = assay: Compound was tested for the suppression of Antigen-Induced Arthritis in mice after 28 days, which were dosed 10 mg/kg subcutaneously; details: sc, 672 h, route subcutaneous
How it was run: (§2)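 mBSA-sensitized mice were boosted after 7 days and, 14 days later, challenged intraarticularly with 200 μg mBSA in saline in the left rear stifle. Drug in sterile saline was given sc in the scruff from day 0 on a 5-of-7-day regimen to day 28. H&E sagittal joint sections were graded 1–5 for inflammation, pannus, and cartilage/bone erosion; results are percent inhibition.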

Mus musculus [5] = assay: Compound was tested for the suppression of Antigen-Induced Arthritis in mice after 28days, which were dosed 100 mg/kg subcutaneously;; details: sc, 672 h, route subcutaneous; how it was run: as §2
Mus musculus [6] = assay: Compound was tested for the suppression of Antigen-Induced Arthritis in mice after 28days, at a dose of 100 mg/kg administered subcutaneously; p<0.001; details: sc, 672 h, route subcutaneous; how it was run: as §2
Mus musculus [7] = assay: Decreased dry tissue weight of DTH-GRA from mice was determined after (sc) administration of a dose of 100 mg/kg after 9 days; details: 216 h; how it was run: as §1
Mus musculus [8] = assay: Compound was tested for the suppression of Antigen-Induced Arthritis in mice after 28days, which were dosed 100 mg/kg subcutaneously; details: sc, 672 h, route subcutaneous; how it was run: as §2
Mus musculus [9] = assay: Compound was tested for the suppression of Antigen-Induced Arthritis in mice after 28days, at a dose of 100 mg/kg administered subcutaneously; details: sc, 672 h, route subcutaneous; how it was run: as §2
Mus musculus [10] = assay: Compound was tested for the suppression of Antigen-Induced Arthritis in mice after 28 days, at a dose of 25 mg/kg administered subcutaneously; details: sc, 672 h, route subcutaneous; how it was run: as §2
Mus musculus [11] = assay: Compound was tested for the suppression of Antigen-Induced Arthritis in mice after 28 days, at a dose of 50 mg/kg administered subcutaneously; details: sc, 672 h, route subcutaneous; how it was run: as §2
Mus musculus [12] = assay: Compound was tested for the suppression of Antigen-Induced Arthritis in mice after 28days, at a dose of 10 mg/kg administered subcutaneously; details: sc, 672 h, route subcutaneous; how it was run: as §2
Mus musculus [13] = assay: Decreased dry tissue weight of DTH-GRA from mice was determined after (sc) administration of a dose of 100 mg/kg
How it was run: (§3)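 Groups of 10 female CF-1 mice (25 g) sensitized sc over the inguinal lymph node with mBSA emulsion (saline, Freund's incomplete adjuvant, dextran). Three weeks later, two hydroxyapatite discs (6 mm) soaked in mBSA (30 mg/mL saline) implanted sc bilaterally in the dorsum. Compound given sc in scruff of neck in saline vehicle. Granulomas excised after 9 days; wet and dry weights expressed as percent inhibition versus vehicle-dosed controls.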

Mus musculus [14] = assay: Decreased wet tissue weight of DTH-GRA from mice was determined after (sc) administration of a dose of 25 mg/kg; how it was run: as §3
Mus musculus [15] = assay: Decreased wet tissue weight of DTH-GRA from mice was determined after (sc) administration of a dose of 100 mg/kg; how it was run: as §3
Mus musculus [16] = assay: Decreased dry tissue weight of DTH-GRA from mice was determined after (sc) administration of a dose of 50 mg/kg; how it was run: as §3
Mus musculus [17] = assay: Decreased wet tissue weight of DTH-GRA from mice was determined after (sc) administration of a dose of 200 mg/kg; how it was run: as §3
Mus musculus [18] = assay: Decreased dry tissue weight of DTH-GRA from mice was determined after (sc) administration of a dose of 200 mg/kg; how it was run: as §3
Mus musculus [19] = assay: Decreased wet tissue weight of DTH-GRA from mice was determined after (sc) administration of a dose of 50 mg/kg; how it was run: as §3
Mus musculus [20] = assay: Decreased dry tissue weight of DTH-GRA from mice was determined after (sc) administration of a dose of 25 mg/kg; how it was run: as §3

## CCOP(=O)(OCC)C(CC1CCCC(c2ccccc2)C1=O)P(=O)(OCC)OCC (centres undefined)
Mus musculus [1]
  inhibition in vivo at 100 mg/kg: 50%

## CCOC(=O)C(CC(P(=O)(OCC)OCC)P(=O)(OCC)OCC)C(=O)c1ccccc1 (centres undefined)
Mus musculus [1]
  inhibition in vivo at 100 mg/kg: 77%

## CCOP(=O)(OCC)C(CC(=O)C(=O)c1ccccc1)P(=O)(OCC)OCC
Mus musculus [1]
  inhibition in vivo at 100 mg/kg: 49%
Mus musculus [2]
  Inhibition: 56% and 49% and 43% and 28%
Mus musculus [3]
  Inhibition: 45% and 54% and 49% and 38% and 27%
Mus musculus [4]
  inhibition in vivo at 10 mg/kg: 12%

## CCOP(=O)(OCC)C(CC(C(=O)OC)c1ccccc1O)P(=O)(OCC)OCC (centres undefined)
Mus musculus [1]
  inhibition in vivo at 100 mg/kg: 5%

## CCOP(=O)(OCC)C(CC1Cc2ccccc2C1=O)P(=O)(OCC)OCC (centres undefined)
Mus musculus [1]
  inhibition in vivo at 100 mg/kg: 0%

## CCOP(=O)(OCC)C(CC(C(=O)Nc1ccccc1)C(=O)c1ccccc1)P(=O)(OCC)OCC (centres undefined)
Mus musculus [1]
  inhibition in vivo at 100 mg/kg: 3%

## CCOP(=O)(OCC)C(CC1CCCC(C)C1=O)P(=O)(OCC)OCC (centres undefined)
Mus musculus [1]
  inhibition in vivo at 100 mg/kg: 25%
Mus musculus [5]
  inhibition in vivo at 100 mg/kg: 46%

## CCOP(=O)(OCC)C(CC(C#N)c1cccc2ccccc12)P(=O)(OCC)OCC (centres undefined)
Mus musculus [1]
  inhibition in vivo at 100 mg/kg: 0%

## CCOP(=O)(OCC)C(CC1C(=O)c2ccccc2SC1C)P(=O)(OCC)OCC (centres undefined)
Mus musculus [1]
  inhibition in vivo at 100 mg/kg: 33%

## CCOP(=O)(OCC)C(CC(C(=O)OC)c1ccccc1)P(=O)(OCC)OCC (centres undefined)
Mus musculus [1]
  inhibition in vivo at 100 mg/kg: 8%
Mus musculus [6]
  inhibition in vivo at 100 mg/kg: 38%

## CCOP(=O)(OCC)C1(P(=O)(OCC)OCC)CC(C(=O)c2ccccc2)=NN1
Mus musculus [1]
  inhibition in vivo at 100 mg/kg: 31%

## CCOP(=O)(OCC)C(CC(C(=O)c1ccc(OC)cc1)c1ccccn1)P(=O)(OCC)OCC (centres undefined)
Mus musculus [1]
  inhibition in vivo at 100 mg/kg: 34%

## CCOP(=O)(OCC)C(C[C@H]1C(=O)c2ccccc2O[C@H]1c1ccccc1)P(=O)(OCC)OCC
Mus musculus [1]
  inhibition in vivo at 100 mg/kg: 0%

## CCOP(=O)(OCC)C(CC(C#N)c1cccs1)P(=O)(OCC)OCC (centres undefined)
Mus musculus [1]
  inhibition in vivo at 100 mg/kg: 40%

## CCOP(=O)(OCC)C(CC1Sc2ccccc2C1=O)P(=O)(OCC)OCC (centres undefined)
Mus musculus [1]
  inhibition in vivo at 100 mg/kg: 27%

## CCOP(=O)(OCC)C(CC1COc2ccccc2C1=O)P(=O)(OCC)OCC (centres undefined)
Mus musculus [1]
  inhibition in vivo at 100 mg/kg: 67%

## CCOP(=O)(OCC)C(CC1C(=O)c2ccccc2OC1c1ccccc1)P(=O)(OCC)OCC (centres undefined)
Mus musculus [7]
  inhibition in vivo at 100 mg/kg: 47%
Mus musculus [8]
  inhibition in vivo at 100 mg/kg: 21%
Mus musculus [1]
  inhibition in vivo at 100 mg/kg: 46%

## CCOP(=O)(OCC)C(CC1CSc2ccc(C)cc2C1=O)P(=O)(OCC)OCC (centres undefined)
Mus musculus [9]
  inhibition in vivo at 100 mg/kg: 21%
Mus musculus [1]
  inhibition in vivo at 100 mg/kg: 28%

## CCOP(=O)(OCC)C(C[C@@H]1C(=O)c2ccccc2O[C@H]1c1ccccc1)P(=O)(OCC)OCC
Mus musculus [1]
  inhibition in vivo at 100 mg/kg: 67%

## CCOP(=O)(OCC)C(CC(C(=O)c1ccccc1)c1ccccc1)P(=O)(OCC)OCC (centres undefined)
Mus musculus [8]
  inhibition in vivo at 100 mg/kg: 52%
Mus musculus [1]; 100 mg/kg
  Inhibition: 51% and 44% and 35%
Mus musculus [1]
  inhibition in vivo at 100 mg/kg: 48%
Mus musculus [3]
  Inhibition: 57% and 48% and 38%
Mus musculus [10]
  inhibition in vivo at 25 mg/kg: 55%
Mus musculus [11]
  inhibition in vivo at 50 mg/kg: 53%

## CCOP(=O)(OCC)C(CC(C#N)c1ccccn1)P(=O)(OCC)OCC (centres undefined)
Mus musculus [12]
  inhibition in vivo at 10 mg/kg: 2%

## O=P(O)(O)C(Cl)(Cl)P(=O)(O)O [CLODRONIC ACID]
Mus musculus [7]
  inhibition in vivo at 100 mg/kg: 50%
Mus musculus [1]
  inhibition in vivo at 100 mg/kg: 45%
Mus musculus [13]
  inhibition in vivo at 100 mg/kg: 63%
Mus musculus [14]
  inhibition in vivo at 25 mg/kg: 45%
Mus musculus [15]
  inhibition in vivo at 100 mg/kg: 61%
Mus musculus [16]
  inhibition in vivo at 50 mg/kg: 47%
Mus musculus [17]
  inhibition in vivo at 200 mg/kg: 55%
Mus musculus [18]
  inhibition in vivo at 200 mg/kg: 59%
Mus musculus [19]
  inhibition in vivo at 50 mg/kg: 48%
Mus musculus [20]
  inhibition in vivo at 25 mg/kg: 45%

Source: ChEMBL document CHEMBL1127301, “Carbonyl-containing bisphosphonate esters as novel antiinflammatory and antiarthritic agents” (1994)
